The structures appear in SMILES notation. Activity calls are given as the source filed them. No cut-off for these calls is given here.

The target in data set [1] is Rho-associated protein kinase 1 (Homo sapiens) (UniProt Q13464). Description: Binding affinity to wild-type human partial length ROCK1 (M1 to R415 residues) expressed in mammalian expression system assessed as remaining unbound target protein level at 1000 nM by Kinomescan method relative to control.
Data set [2] has as its system Tyrosine-protein kinase ABL1 (Homo sapiens), P00519 [E255K]. Description: Binding affinity to human phosphorylated ABL1 E255K mutant (S229 to K512 residues) expressed in mammalian expression system assessed as remaining unbound target protein level at 1000 nM by Kinomescan method relative to control. The method, boiled down: (§1)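 KINOMEscan competition-binding profiling across the panel of 468 kinases and mutants, with inhibitor tested at 1 μM. Binding is expressed as percent of control, with DMSO as the reference control.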

The test system of another data set is HL-60. Description: Induction of apoptosis in human HL60 cells assessed as decrease in MCL-1 level after 2 hrs by immunoblotting analysis. The class given is functional, cell-based.
Data set [3] addresses Megakaryocyte-associated tyrosine-protein kinase (Homo sapiens) (UniProt P42679). The data set can be described thus: Binding affinity to wild-type human full length CTK (M43 to P508 residues) expressed in mammalian expression system assessed as remaining unbound target protein level at 1000 nM by Kinomescan method relative to control. The gist of the method: (§2)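 Single-point competition binding screen across a panel of 468 kinases and mutants, with the inhibitor at 1 μM. Binding is read out as percent of a DMSO control, and targets below 1 percent control were classed as strong binders.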

Data set [4] deals with Cyclin-dependent kinase 13 (Homo sapiens) (UniProt Q14004). The data set can be described thus: Binding affinity to wild-type human partial length CDC2L5 (H675 to S1054 residues) expressed in mammalian expression system assessed as remaining unbound target protein level at 1000 nM by Kinomescan method relative to control. The method, boiled down:
(§3)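 KINOMEscan competition binding profile across a panel of 468 kinases and mutants, with the inhibitor tested at a single concentration of 1 μM. Binding is reported as percent of control, meaning signal relative to a DMSO control.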

In data set [5] the target is Cyclin-dependent kinase 14 (Homo sapiens) (UniProt O94921). The data set can be described thus: Binding affinity to wild-type human full length PFTK1 (M1 to H451 residues) expressed in bacterial expression system assessed as remaining unbound target protein level at 1000 nM by Kinomescan method relative to control. The method, boiled down:
as §3

Data set [6] has as its target Dual specificity mitogen-activated protein kinase kinase 4 (Homo sapiens) (UniProt P45985). The data set can be described thus: Binding affinity to wild-type human partial length MEK4 (S84 to D399 residues) expressed in mammalian expression system assessed as remaining unbound target protein level at 1000 nM by Kinomescan method relative to control. The gist of the method: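 KINOMEscan binding panel of 468 kinases/mutants. Inhibitor was tested at a single concentration of 1 μM. Binding is reported as percent of control, defined relative to a DMSO control.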

Data set [7] deals with Serine/threonine-protein kinase LATS2 (Homo sapiens) (UniProt Q9NRM7). The data set can be described thus: Binding affinity to wild-type human partial length LATS2 (Q641 to V1088 residues) expressed in mammalian expression system assessed as remaining unbound target protein level at 1000 nM by Kinomescan method relative to control.
Data set [8] concerns Receptor-type tyrosine-protein kinase FLT3 (Homo sapiens), P36888 [UNDEFINED MUTATION]. The data set can be described thus: Binding affinity to human partial length FLT3 ITD/F691L double mutant expressed in bacterial expression system assessed as remaining unbound target protein level at 1000 nM by Kinomescan method relative to control. The gist of the method: as §1
Data set [9] is described as follows: Tmax in mouse at 10 mg/kg, po by LC-MS/MS analysis. The class given is ADME, organism-based. The conditions noted are these: in vivo.
Data set [10] relates to Receptor-type tyrosine-protein kinase FLT3 (Homo sapiens), P36888 [D835V]. Description: Binding affinity to human partial length FLT3 D835V mutant (V592 to Y969 residues) expressed in bacterial expression system assessed as remaining unbound target protein level at 1000 nM by Kinomescan method relative to control. The gist of the method: as §1
Data set [11] concerns the target Mitogen-activated protein kinase kinase kinase 19 (Homo sapiens) (UniProt Q56UN5). The data set can be described thus: Binding affinity to wild-type human partial length YSK4 (T1019 to H1328 residues) expressed in mammalian expression system assessed as remaining unbound target protein level at 1000 nM by Kinomescan method relative to control.
Data set [12] has as its system Tyrosine-protein kinase ABL1 (Homo sapiens), P00519 [Y253F]. The data set can be described thus: Binding affinity to human phosphorylated ABL1 Y253F mutant (S229 to K512 residues) expressed in mammalian expression system assessed as remaining unbound target protein level at 1000 nM by Kinomescan method relative to control. The method, boiled down: as §2
The target of data set [13] is LIM domain kinase 1 (Homo sapiens) (UniProt P53667). Description: Binding affinity to wild-type human full length LIMK1 (M1 to D647 residues) expressed in bacterial expression system assessed as remaining unbound target protein level at 1000 nM by Kinomescan method relative to control. The method, boiled down: as §2
For data set [14], the target named is Myosin light chain kinase (Homo sapiens) (UniProt Q32MK0). Description: Binding affinity to wild-type human partial length MLCK (D488 to K800 residues) expressed in bacterial expression system assessed as remaining unbound target protein level at 1000 nM by Kinomescan method relative to control.
The target of data set [15] is Cyclin-dependent kinase 5/CDK5 activator 1 (Homo sapiens, UniProt Q00535). The data set can be described thus: Inhibition of recombinant full length His/GST-tagged human CDK5/p25 expressed in baculovirus expression system.
Data set [16] deals with Dual specificity protein kinase CLK3 (Homo sapiens) (UniProt P49761). Description: Binding affinity to wild-type human full length CLK3 (M1 to R490 residues) expressed in bacterial expression system assessed as remaining unbound target protein level at 1000 nM by Kinomescan method relative to control. The method, boiled down: as §2
The target of data set [17] is Serine/threonine-protein kinase N1 (Homo sapiens) (UniProt Q16512). Description: Binding affinity to wild-type human partial length PKN1 (E598 to C948 residues) expressed in bacterial expression system assessed as remaining unbound target protein level at 1000 nM by Kinomescan method relative to control.
Data set [18] addresses Receptor tyrosine-protein kinase erbB-4 (Homo sapiens) (UniProt Q15303). Description: Binding affinity to wild-type human partial length ERBB4 (L690 to K994 residues) expressed in bacterial expression system assessed as remaining unbound target protein level at 1000 nM by Kinomescan method relative to control.
In data set [19] the test system is Phosphatidylinositol 4,5-bisphosphate 3-kinase catalytic subunit alpha isoform (Homo sapiens), P42336 [H1047Y]. The data set can be described thus: Binding affinity to human partial length PIK3CA H1047Y mutant (R108 to N1068 residues) expressed in mammalian expression system assessed as remaining unbound target protein level at 1000 nM by Kinomescan method relative to control. The method, boiled down:
as §1

The species named for a further data set is Homo sapiens. The data set can be described thus: Induction of apoptosis in human MEC1 cells assessed as decrease in XIAP level up to 3 uM after 2 hrs by immunoblotting analysis. The format is functional, cell-based. Background: A western blot detects proteins with antibodies after separation by electrophoresis.
The target in data set [20] is Tyrosine-protein kinase JAK3 (Homo sapiens) (UniProt P52333). Description: Binding affinity to wild-type human partial length JAK3 JH1 catalytic domain (I781 to S1124 residues) expressed in mammalian expression system assessed as remaining unbound target protein level at 1000 nM by Kinomescan method relative to control.

Sequence of Phosphatidylinositol 4,5-bisphosphate 3-kinase catalytic subunit alpha isoform (Homo sapiens), P42336 [H1047Y] (P42336 whole entry H1047Y, the tested form may be a part, canonical isoform): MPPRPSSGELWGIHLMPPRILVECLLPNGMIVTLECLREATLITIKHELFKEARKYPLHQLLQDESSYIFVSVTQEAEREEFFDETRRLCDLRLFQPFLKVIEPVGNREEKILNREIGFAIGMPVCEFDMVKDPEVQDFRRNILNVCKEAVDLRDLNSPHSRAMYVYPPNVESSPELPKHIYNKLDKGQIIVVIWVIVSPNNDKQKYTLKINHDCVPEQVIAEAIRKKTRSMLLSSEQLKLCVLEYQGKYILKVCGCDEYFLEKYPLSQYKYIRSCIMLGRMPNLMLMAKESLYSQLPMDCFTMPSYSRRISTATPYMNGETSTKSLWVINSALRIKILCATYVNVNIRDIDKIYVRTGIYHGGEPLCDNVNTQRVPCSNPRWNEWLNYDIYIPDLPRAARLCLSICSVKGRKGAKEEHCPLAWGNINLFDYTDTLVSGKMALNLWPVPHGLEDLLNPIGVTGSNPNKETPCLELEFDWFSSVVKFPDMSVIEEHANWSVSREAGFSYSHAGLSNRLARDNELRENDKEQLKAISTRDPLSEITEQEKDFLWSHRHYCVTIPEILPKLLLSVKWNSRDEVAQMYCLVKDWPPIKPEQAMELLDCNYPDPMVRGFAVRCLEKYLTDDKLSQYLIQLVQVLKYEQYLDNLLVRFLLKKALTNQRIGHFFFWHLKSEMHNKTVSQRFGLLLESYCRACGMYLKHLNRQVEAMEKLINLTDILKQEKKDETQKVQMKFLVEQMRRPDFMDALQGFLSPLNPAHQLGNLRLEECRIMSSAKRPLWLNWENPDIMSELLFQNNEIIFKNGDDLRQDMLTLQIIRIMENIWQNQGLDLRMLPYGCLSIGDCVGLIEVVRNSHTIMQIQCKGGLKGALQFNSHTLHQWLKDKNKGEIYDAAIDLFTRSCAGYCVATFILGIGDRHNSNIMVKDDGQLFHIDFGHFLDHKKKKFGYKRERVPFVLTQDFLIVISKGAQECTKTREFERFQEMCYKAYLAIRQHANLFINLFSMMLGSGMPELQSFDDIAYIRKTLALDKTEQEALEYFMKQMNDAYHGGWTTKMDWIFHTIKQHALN
Sequence of Mitogen-activated protein kinase kinase kinase 19 (Homo sapiens) (Q56UN5 whole entry, the tested form may be a part): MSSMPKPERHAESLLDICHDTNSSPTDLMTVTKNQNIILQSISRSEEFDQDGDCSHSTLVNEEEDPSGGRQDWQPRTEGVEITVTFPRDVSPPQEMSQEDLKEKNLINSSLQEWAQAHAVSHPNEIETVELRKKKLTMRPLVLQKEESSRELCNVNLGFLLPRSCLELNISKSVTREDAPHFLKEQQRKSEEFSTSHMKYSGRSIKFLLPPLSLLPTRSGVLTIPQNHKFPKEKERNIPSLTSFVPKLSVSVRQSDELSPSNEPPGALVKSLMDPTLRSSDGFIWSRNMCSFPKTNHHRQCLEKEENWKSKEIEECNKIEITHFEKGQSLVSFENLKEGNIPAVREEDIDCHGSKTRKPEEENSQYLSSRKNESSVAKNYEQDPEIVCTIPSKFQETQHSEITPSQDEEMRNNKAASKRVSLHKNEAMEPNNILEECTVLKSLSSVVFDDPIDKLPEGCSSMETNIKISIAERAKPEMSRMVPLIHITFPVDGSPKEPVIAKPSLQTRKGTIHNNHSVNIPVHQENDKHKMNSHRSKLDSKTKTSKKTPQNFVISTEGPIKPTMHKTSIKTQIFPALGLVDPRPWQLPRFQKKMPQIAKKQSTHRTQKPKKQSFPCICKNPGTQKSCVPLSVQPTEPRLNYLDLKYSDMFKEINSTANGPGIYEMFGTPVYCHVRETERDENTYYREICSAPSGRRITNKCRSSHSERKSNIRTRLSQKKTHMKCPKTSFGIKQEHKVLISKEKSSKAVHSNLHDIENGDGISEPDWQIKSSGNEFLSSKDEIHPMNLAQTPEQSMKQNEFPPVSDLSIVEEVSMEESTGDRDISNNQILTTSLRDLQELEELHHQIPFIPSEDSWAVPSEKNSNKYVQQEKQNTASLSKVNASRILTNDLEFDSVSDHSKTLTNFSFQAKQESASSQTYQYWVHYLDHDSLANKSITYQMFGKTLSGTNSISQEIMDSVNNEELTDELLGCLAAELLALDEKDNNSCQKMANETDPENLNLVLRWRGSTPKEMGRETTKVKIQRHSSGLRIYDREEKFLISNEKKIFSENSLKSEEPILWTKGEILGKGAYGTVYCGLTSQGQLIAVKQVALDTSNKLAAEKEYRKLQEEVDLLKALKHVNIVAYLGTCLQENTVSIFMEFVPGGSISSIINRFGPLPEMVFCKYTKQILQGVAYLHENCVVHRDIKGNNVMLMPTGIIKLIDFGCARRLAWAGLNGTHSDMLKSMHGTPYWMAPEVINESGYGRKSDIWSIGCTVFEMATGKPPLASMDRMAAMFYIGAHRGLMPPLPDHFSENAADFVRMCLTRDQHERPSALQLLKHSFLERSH
Sequence of Dual specificity protein kinase CLK3 (Homo sapiens) (P49761 whole entry, looked up, the tested form may be a part): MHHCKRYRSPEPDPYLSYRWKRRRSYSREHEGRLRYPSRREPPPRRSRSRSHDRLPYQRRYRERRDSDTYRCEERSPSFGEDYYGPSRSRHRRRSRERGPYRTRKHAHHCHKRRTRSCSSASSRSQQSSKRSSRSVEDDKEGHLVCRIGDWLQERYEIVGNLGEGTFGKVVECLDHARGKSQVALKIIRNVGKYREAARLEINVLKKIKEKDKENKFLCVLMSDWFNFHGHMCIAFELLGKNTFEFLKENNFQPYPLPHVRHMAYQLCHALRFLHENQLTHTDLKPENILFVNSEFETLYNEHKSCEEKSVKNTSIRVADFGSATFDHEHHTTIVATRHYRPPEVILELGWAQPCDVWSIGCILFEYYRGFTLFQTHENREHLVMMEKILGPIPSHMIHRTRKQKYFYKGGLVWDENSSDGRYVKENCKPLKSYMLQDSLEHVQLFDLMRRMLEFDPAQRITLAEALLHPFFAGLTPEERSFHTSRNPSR
Sequence of Cyclin-dependent kinase 14 (Homo sapiens) (O94921 whole entry, the tested form may be a part): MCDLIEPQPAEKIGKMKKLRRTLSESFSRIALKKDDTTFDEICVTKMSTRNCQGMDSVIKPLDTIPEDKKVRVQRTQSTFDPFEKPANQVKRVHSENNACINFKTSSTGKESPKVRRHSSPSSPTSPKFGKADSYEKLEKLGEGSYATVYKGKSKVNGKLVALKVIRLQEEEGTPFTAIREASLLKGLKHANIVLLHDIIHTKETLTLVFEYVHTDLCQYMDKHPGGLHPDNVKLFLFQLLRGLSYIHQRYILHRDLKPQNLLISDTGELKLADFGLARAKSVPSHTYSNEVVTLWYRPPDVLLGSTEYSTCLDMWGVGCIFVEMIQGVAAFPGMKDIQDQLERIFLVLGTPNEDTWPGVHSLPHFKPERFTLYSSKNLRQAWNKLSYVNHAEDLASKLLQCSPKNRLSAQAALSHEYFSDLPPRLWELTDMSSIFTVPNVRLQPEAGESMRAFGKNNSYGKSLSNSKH
Sequence of Cyclin-dependent kinase 13 (Homo sapiens) (Q14004 whole entry, looked up, the tested form may be a part): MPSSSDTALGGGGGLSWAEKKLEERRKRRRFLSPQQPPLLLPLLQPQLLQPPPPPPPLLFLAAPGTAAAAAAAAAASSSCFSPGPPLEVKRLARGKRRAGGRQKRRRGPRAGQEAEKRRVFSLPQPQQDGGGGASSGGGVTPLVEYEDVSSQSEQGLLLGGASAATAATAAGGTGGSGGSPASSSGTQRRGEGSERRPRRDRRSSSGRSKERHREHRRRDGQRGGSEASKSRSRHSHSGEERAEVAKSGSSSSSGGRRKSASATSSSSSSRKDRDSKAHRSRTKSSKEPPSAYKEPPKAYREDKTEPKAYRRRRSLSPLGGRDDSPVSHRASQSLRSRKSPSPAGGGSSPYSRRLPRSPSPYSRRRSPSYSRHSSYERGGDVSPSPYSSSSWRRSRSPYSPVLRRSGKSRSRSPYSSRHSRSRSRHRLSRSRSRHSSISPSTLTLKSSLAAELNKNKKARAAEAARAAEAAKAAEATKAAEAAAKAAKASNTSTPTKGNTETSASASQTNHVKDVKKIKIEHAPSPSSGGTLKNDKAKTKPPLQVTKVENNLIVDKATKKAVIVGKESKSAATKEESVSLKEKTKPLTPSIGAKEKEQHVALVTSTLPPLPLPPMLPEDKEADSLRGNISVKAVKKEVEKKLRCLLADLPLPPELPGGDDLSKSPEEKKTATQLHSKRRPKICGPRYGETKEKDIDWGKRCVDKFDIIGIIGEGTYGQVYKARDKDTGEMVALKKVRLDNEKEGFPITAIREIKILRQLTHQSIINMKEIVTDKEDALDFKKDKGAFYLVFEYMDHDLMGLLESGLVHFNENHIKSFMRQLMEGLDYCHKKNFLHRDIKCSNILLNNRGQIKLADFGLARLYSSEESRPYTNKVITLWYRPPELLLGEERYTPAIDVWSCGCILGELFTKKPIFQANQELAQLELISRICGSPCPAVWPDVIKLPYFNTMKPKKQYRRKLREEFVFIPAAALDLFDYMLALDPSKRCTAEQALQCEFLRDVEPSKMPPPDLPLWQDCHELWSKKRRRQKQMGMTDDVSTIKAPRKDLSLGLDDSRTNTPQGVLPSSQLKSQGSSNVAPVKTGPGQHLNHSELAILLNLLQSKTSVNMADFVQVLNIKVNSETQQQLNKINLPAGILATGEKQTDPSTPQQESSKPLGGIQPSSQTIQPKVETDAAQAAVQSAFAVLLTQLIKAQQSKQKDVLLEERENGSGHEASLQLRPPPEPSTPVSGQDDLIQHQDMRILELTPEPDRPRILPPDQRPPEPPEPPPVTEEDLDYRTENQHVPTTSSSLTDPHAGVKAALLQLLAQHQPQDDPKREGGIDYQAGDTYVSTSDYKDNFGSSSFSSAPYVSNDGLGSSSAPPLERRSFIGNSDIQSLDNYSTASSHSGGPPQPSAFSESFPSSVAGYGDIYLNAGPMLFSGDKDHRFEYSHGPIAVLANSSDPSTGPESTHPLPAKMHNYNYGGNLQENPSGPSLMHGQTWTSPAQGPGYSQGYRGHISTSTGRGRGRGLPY

For orientation: Tmax means the time from dosing to the highest level. Broadly, the IC50 is the concentration at which inhibition is half-maximal. Consider `COCCN[C@H]1CC[C@H](Nc2cc(-c3csc(NCC4(C#N)CCOCC4)n3)c(Cl)cn2)CC1`, for which the Activity was 93% in [1]; 72% in data set [2]; “Dose-dependent effect” in the data set with HL-60; 96% in data set [3]; 13% in data set [4]; 80% in data set [5]. In addition, the Activity in [6] was determined as 99%; in data set [7], 84%; in data set [8], 75%; in [10], 88%; in data set [11] it was 72%; in data set [12], 87%. Besides, the Activity worked out at 90% in [13]; 100% in data set [14]; 92% in data set [16]; 87% in [17]; 85% in data set [18]; 54% in data set [19]. For the same compound, the Activity in data set [20] is 92%. In addition, the Tmax in data set [9] is 2 h. Also, in [15], the IC50 stood at 4.64 µM. For the same compound, the outcome in the data set listed under Homo sapiens was inactive.
